Series [1] concerns the target Hemagglutinin (Influenza A virus (A/Puerto Rico/8/1934(H1N1))) (UniProt P03452). The series is described as follows: Inhibition of hemagglutinin in compound-pretreated Influenza A virus (A/WSN/1933(H1N1)) infected in chicken RBC assessed as reduction in virus-induced agglutination measured after 25 mins. The series is classed as cell-based. To be noted: Erythrocyte. The method in brief: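 Hemagglutination inhibition: virus pretreated with compound, then chicken erythrocytes added and incubated a further 25 min at room temperature. Anti-HA antibody served as the positive control.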

The subject of series [2] is Influenza B virus. The series is described as follows: Antiviral activity against Influenza B virus (B/Sichuan/531/2018(Victoria)) infected in cells assessed as reduction in infected cells. The series is classed as functional, organism-based.
The nature of series [3]: Selectivity index, ratio of CC50 for MDCK cells to IC50 for antiviral activity against Influenza A virus (B/Sichuan/531/2018(Victoria)). As to conditions: dog, read-out: Ratio CC50/IC50. It is filed as toxicity.
Series [4] concerns Influenza A virus. The series is described as follows: Antiviral activity against Influenza A virus (A/WSN/1933(H1N1)) infected in MDCK cells assessed as s reduction in virus-induced cytopathic effect after 40 hrs incubation by CellTiter-Glo assay. It is filed as functional, organism-based. The gist of the method:
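CPE-based dose–response in MDCK cells infected with A/WSN/33 (H1N1), using the CellTiter-Glo viability read-out. Medium with 1% DMSO was the negative control and oseltamivir phosphate the positive control. IC50 is the concentration giving 50% inhibition of virus-induced CPE. Means of duplicate samples from three independent experiments.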

Series [5] has as its system Influenza A virus. In words: Antiviral activity against Influenza A virus (A/WSN/1933(H1N1)) infected in MDCK cells assessed as inhibition of virus-induced cytopathic effect at 100 uM measured after 40 hrs incubation by inverted microscpic imaging analysis. The series is classed as functional. The method in brief:
(§1)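 MDCK cells infected with influenza A/WSN/33 (H1N1), with compounds at 100 μM. Viral CPE judged by direct microscopic observation. DMSO served as the negative control and oseltamivir phosphate as the positive control. Triplicate experiments, with standard deviations.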

The test system of series [6] is Influenza A virus. The series is described as follows: Antiviral activity against Influenza A virus (A/Hong Kong/4801/2014 (H3N2)) infected in cells assessed as reduction in infected cells. It is filed as functional, organism-based.
Series [7] is described as follows: Cytotoxicity against MDCK cells assessed as reduction in cell viability by CellTiter-Glo assay. It is filed as cell-based, Canis lupus familiaris. As to conditions: dog. The method in brief:
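Viability of normal, uninfected MDCK cells measured by CellTiter-Glo. Medium containing 1% DMSO was the negative control. CC50 is the concentration that reduces viability by 50%.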
Background: In ATP-based viability assays light output follows the ATP content of the culture.

The test system of series [8] is Influenza A virus. In words: Antiviral activity against Influenza A virus (A/WSN/1933(H1N1)) infected in MDCK cells assessed as reduction in virus-induced cytopathic effect at 100 uM measured after 40 hrs incubation by inverted microscpic imaging analysis. It is filed as functional, organism-based. The method in brief:
as §1

A short description of series [9]: Selectivity ratio of CC50 for MDCK cells to IC50 for Influenza A virus A/WSN/33(H1N1) infected in MDCK cells. The series is classed as toxicity, cell-based. As to conditions: dog, read-out: Ratio CC50/IC50. The method in brief: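 Selectivity index calculated as CC50 (uninfected MDCK cells, CellTiter-Glo) divided by IC50 (inhibition of A/WSN/33 H1N1-induced CPE in MDCK cells).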

Series [10] is described as follows: Selectivity index, ratio of CC50 for MDCK cells to IC50 for antiviral activity against Influenza A virus (A/Hong Kong/4801/2014 (H3N2)). The series is classed as toxicity. As to conditions: dog, read-out: Ratio CC50/IC50.
Series [11] relates to Influenza A virus. In words: Antiviral activity against Influenza A virus (A/WSN/1933(H1N1)) infected in MDCK cells assessed as suppression of M2 protein expression at early stage of infection measured after 2 hrs post infection by Western blot analysis. The series is classed as functional. The method in brief: (§2)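 Time-of-addition study in MDCK cells infected with A/WSN/33 (H1N1). Compound was present during one of five windows: 0–10, 0–2, 2–5, 5–8 or 8–10 h, corresponding to entry (0–2 h), replication/translation (2–8 h) and release (8–10 h). M2 and NP protein levels were compared with a DMSO control.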
A general note: A western blot detects proteins with antibodies after separation by electrophoresis.

In series [12] the test system is Influenza A virus. The series is described as follows: Antiviral activity against Influenza A virus (A/WSN/1933(H1N1)) infected in MDCK cells assessed as suppression of NP protein expression measured after 2 hrs post infection by Western blot analysis. The series is classed as functional. The method in brief:
as §2

Series [13] deals with Hemagglutinin (Influenza A virus (A/Puerto Rico/8/1934(H1N1)), UniProt P03452). The series is described as follows: Binding affinity to CM5 chip immobilized Influenza A virus (A/Michigan/45/2015) (H1N1)) hemagglutin assessed as dissociation constant by surface plasmon resonance assay. A general note: SPR reads the build-up and loss of mass on a sensor chip optically.
Series [14] has as its target Hemagglutinin (Influenza A virus, UniProt B4URE7). The series is described as follows: Inhibition of CM5 chip immobilized Influenza A virus (A/Viet Nam/1203/2004(H5N1)) HA by SPR method.

Experimental findings from ChEMBL document CHEMBL4842395, “Design and Synthesis of Oleanolic Acid Trimers to Enhance Inhibition of Influenza Virus Entry” (ACS Med Chem Lett, 2021) are described below.

Active and inactive are the calls of the source. The rule behind the calls is not given here. Numbered stars: 1 amine (or outer) side, 2 acyl side, 3 side chain; on linkers, the order of the positions; unused ones are H or OH. Bridge positions count the residues as written; N and C are the ends. Square brackets hold non-standard residues; d marks the D form. Peptide text beside a SMILES is read from it. I, II: the chains in the order shown. X1 = O=C(O)C1(OCCCCC(=O)[*:2])C[C@H](O)[C@@H](N[*:1])[C@H]([C@H](O)[C@H](O)CO)O1; X2 = O=C(NCCCCCCN[*:1])c1cc(C(=O)NCCCCCCN[*:2])cc(C(=O)NCCCCCCN[*:3])c1 Some results are limits rather than exact numbers.

Hemagglutinin, sequence (B4URE7 whole entry): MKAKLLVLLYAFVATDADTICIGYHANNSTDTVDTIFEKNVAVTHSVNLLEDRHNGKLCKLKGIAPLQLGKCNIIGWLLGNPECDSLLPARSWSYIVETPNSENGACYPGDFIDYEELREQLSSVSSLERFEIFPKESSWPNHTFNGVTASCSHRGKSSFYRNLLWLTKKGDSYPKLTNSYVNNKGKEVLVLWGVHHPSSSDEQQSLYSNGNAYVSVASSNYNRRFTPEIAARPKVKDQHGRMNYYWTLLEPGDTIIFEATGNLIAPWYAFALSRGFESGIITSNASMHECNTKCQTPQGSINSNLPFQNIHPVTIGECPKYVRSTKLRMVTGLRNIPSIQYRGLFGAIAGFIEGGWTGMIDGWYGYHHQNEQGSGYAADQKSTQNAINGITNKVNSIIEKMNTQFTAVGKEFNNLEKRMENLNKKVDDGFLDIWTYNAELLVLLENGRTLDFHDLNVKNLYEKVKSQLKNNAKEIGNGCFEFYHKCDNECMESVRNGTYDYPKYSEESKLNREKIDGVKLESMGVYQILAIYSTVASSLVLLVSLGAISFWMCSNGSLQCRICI
Hemagglutinin (Influenza A virus (A/Puerto Rico/8/1934(H1N1)), UniProt P03452), sequence (P03452 whole entry): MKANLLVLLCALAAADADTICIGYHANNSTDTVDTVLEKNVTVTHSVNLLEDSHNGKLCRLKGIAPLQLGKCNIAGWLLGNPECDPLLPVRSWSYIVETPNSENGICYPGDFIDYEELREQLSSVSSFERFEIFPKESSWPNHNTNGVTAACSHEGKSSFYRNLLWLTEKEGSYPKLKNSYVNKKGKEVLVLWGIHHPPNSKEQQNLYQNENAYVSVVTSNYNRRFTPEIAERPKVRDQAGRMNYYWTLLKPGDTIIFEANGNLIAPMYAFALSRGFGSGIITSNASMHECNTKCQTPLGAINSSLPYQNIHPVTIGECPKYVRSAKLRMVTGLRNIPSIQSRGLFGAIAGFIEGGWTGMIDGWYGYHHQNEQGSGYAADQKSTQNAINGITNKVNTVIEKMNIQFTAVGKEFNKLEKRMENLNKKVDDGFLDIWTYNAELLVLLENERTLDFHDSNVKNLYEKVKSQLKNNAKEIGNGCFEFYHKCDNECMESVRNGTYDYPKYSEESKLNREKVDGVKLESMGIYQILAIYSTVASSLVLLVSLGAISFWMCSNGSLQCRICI
Hemagglutinin (Influenza A virus (A/Puerto Rico/8/1934(H1N1))), sequence (P03452 whole entry): as above

As a reminder, the inhibition is how much of the control response was suppressed. The IC50 is the concentration at which inhibition is half-maximal. One may read the CC50 as the concentration at which the toxic effect on the cells reaches its halfway point. For `CC1(C)CC[C@]2(C(=O)NCCCc3cn(CC(CO)(Cn4cc(CCCNC(=O)[C@]56CCC(C)(C)C[C@H]5C5=CC[C@@H]7[C@@]8(C)CC[C@H](O)C(C)(C)[C@@H]8CC[C@@]7(C)[C@]5(C)CC6)nn4)Cn4cc(CCCNC(=O)[C@]56CCC(C)(C)C[C@H]5C5=CC[C@@H]7[C@@]8(C)CC[C@H](O)C(C)(C)[C@@H]8CC[C@@]7(C)[C@]5(C)CC6)nn4)nn3)CC[C@]3(C)C(=CC[C@@H]4[C@@]5(C)CC[C@H](O)C(C)(C)[C@@H]5CC[C@]43C)[C@@H]2C1`, in series [1], the inhibition result was “Active”. The half-inhibitory concentration (IC50) worked out at 37600 nM in series [2], 310 nM in series [4] and 1710 nM in [6]. Further, the values for the selectivity ratio in series [3], in series [9] and in series [10] were over 2.66, over 323 and over 58.5, respectively. For the same compound, the inhibition at 100 µM in [5] is over 80%. Also, in series [7], the CC50 is over 100000 nM. In addition, the outcome in [8] was Active.
In general, Kd refers to the equilibrium constant for the complex coming apart. Consider `CC1(C)CC[C@]2(C(=O)NCCCCc3cn(Cc4cc(Cn5cc(CCCCNC(=O)[C@]67CCC(C)(C)C[C@H]6C6=CC[C@@H]8[C@@]9(C)CC[C@H](O)C(C)(C)[C@@H]9CC[C@@]8(C)[C@]6(C)CC7)nn5)cc(Cn5cc(CCCCNC(=O)[C@]67CCC(C)(C)C[C@H]6C6=CC[C@@H]8[C@@]9(C)CC[C@H](O)C(C)(C)[C@@H]9CC[C@@]8(C)[C@]6(C)CC7)nn5)c4)nn3)CC[C@]3(C)C(=CC[C@@H]4[C@@]5(C)CC[C@H](O)C(C)(C)[C@@H]5CC[C@]43C)[C@@H]2C1`, for which the “inhibition (INH)” value in series [11] and in series [12] was over 90% each time. Further, the half-inhibitory concentration (IC50) in [2] amounted to 1870 nM; in series [4], 230 nM; in [6], 4580 nM. Besides, the selectivity ratio is over 53.5 in series [3], over 435 in series [9] and over 21.8 in series [10]. The inhibition at 100 µM in series [5] is over 80%. The CC50 in series [7] was over 100000 nM. The dissociation constant (Kd) in series [13] stood at 2630 nM.
`CC(=O)N[C@H]1[C@H]([C@H](O)[C@H](O)CO)OC(OCCCCC(=O)NCC(=O)N[C@@H](CO)C(=O)NCC(=O)N[C@@H](CO)C(=O)N[C@@H](C)C(=O)N[C@@H](CO)C(=O)NCC(=O)N[C@@H](CO)C(=O)NCC(=O)NCCCCCCNC(=O)c2cc(C(=O)NCCCCCCNC(=O)CNC(=O)[C@H](CO)NC(=O)CNC(=O)[C@H](CO)NC(=O)[C@H](C)NC(=O)[C@H](CO)NC(=O)CNC(=O)[C@H](CO)NC(=O)CNC(=O)CCCCOC3(C(=O)O)C[C@H](O)[C@@H](NC(C)=O)[C@H]([C@H](O)[C@H](O)CO)O3)cc(C(=O)NCCCCCCNC(=O)CNC(=O)[C@H](CO)NC(=O)CNC(=O)[C@H](CO)NC(=O)[C@H](C)NC(=O)[C@H](CO)NC(=O)CNC(=O)[C@H](CO)NC(=O)CNC(=O)CCCCOC3(C(=O)O)C[C@H](O)[C@@H](NC(C)=O)[C@H]([C@H](O)[C@H](O)CO)O3)c2)(C(=O)O)C[C@@H]1O` (some centres not stated) (I: Ac-[X1]GSGSASGSG / II: Ac-[X1]GSGSASGSG / III: Ac-[X1]GSGSASGSG; linker I:C-II:C-III:C via X2) yielded a dissociation constant Kd in [14] of 446 nM.
